Laboratory results as given in ChEMBL document CHEMBL1127039, “Nonpeptide angiotensin II antagonists derived from 4H-1,2,4-triazoles and 3H-imidazo[1,2-b][1,2,4]triazoles” (J Med Chem, 1993).
Values belong to the compound of their own block, whether it stands above or below them. The source made the active and inactive calls. The rule behind the calls is not given here.

Tests used:
[1] = system: Rattus norvegicus; assay: Peak inhibition of A II pressor response in conscious normotensive rats after peroral administration of 30 mg/kg of drug; assay type: functional; details: route oral
Summary of the method: (§1)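 Male Sprague-Dawley rats (300–400 g) catheterized under methohexital, recovered overnight, conscious. Compound given iv (saline or NaHCO3/saline/water vehicle) or po, with food withheld for oral dosing. AII 0.1 μg/kg iv bolus given at -45, -30 and -15 min, then at 5–60 min and every 30 min afterwards. Peak percent inhibition of the AII ΔMAP response, averaged over at least two rats.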

[2] = system: Rattus norvegicus; assay: Time from onset of action until significant (i.e., >= 30%) inhibition of pressor response no longer observed (30 mg/kg peroral route).; assay type: functional
Summary of the method: (§2)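 Same conscious-rat AII challenge protocol: AII 0.1 μg/kg iv boluses repeated after iv or po dosing, ΔMAP recorded. Duration is the time from onset until inhibition falls below 30% and stays below 30% for two further AII challenges. Averaged over at least two rats.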

[3] = biological target: T1, Type-1 angiotensin II receptor (Oryctolagus cuniculus, UniProt P34976); assay: Displacement of [125I]-Sar1-Ile8-A II at the rabbit aorta angiotensin II receptor, type 1; assay type: tissue-based
T1 sequence (P34976 whole entry): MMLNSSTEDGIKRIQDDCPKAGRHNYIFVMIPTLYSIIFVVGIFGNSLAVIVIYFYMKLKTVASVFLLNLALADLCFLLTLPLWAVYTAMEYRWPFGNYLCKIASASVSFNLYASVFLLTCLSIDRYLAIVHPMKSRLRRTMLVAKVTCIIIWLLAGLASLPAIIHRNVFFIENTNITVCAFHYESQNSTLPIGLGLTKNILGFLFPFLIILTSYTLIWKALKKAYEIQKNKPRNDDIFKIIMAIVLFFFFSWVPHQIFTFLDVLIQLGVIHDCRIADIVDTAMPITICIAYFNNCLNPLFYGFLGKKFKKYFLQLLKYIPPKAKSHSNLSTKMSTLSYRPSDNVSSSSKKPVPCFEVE
Summary of the method: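 Rabbit aorta membranes in 50 mM Tris-HCl pH 7.4, 5 mM MgCl2, 0.2 mg/mL bacitracin; 0.2% BSA only in original version. Nonspecific binding with 1 μM unlabeled Sar1Ile8-AII. Filtration, gamma counting. Duplicate tubes, five concentrations; IC50 from nonlinear regression of displacement curves, sometimes averaged over separate assays.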

[4] = system: Rattus norvegicus; assay: Peak inhibition of A II pressor response in conscious normotensive rats after intravenous administration of 10 mg/kg of drug (3 animals treated); assay type: functional; summary of the method: as §1
[5] = system: Rattus norvegicus; assay: Time from onset of action until significant (i.e., >= 30%) inhibition of pressor response no longer observed (10 mg/kg intravenous route).; assay type: functional; summary of the method: as §2
[6] = system: Rattus norvegicus; assay: Time from onset of action until significant (i.e., >= 30%) inhibition of pressor response no longer observed (0.3 mg/kg intravenous route); assay type: functional; summary of the method: as §2
[7] = system: Rattus norvegicus; assay: Time from onset of action until significant (i.e., >= 30%) inhibition of pressor response no longer observed (1 mg/kg peroral route); assay type: functional; summary of the method: as §2
[8] = system: Rattus norvegicus; assay: Peak inhibition of A II pressor response in conscious normotensive rats after intravenous administration of 0.3 mg/kg of drug (2 animals treated); assay type: functional; summary of the method: as §1
[9] = system: Rattus norvegicus; assay: Peak inhibition of A II pressor response in conscious normotensive rats after peroral administration of 1 mg/kg of drug (2 animals treated); assay type: functional; details: route oral; summary of the method: as §1
[10] = system: Rattus norvegicus; assay: Time from onset of action until significant (i.e., >= 30%) inhibition of pressor response no longer observed (0.3 mg/kg peroral route).; assay type: functional; summary of the method: as §2
[11] = system: Rattus norvegicus; assay: Peak inhibition of A II pressor response in conscious normotensive rats after peroral administration of 0.3 mg/kg of drug (2 animals treated); assay type: functional; details: route oral; summary of the method: as §1
[12] = system: Rattus norvegicus; assay: Peak inhibition of A II pressor response in conscious normotensive rats after intravenous administration of 0.3 mg/kg of drug (4 animals treated); assay type: functional; summary of the method: as §1
[13] = species on record: Rattus norvegicus; assay: In vitro antagonistic activity by displacement of [125I]-Sar1-Ile8-A II at the rat adrenal cortical […] AT1 receptor; assay type: functional
[14] = system: Rattus norvegicus; assay: Peak inhibition of A II pressor response in conscious normotensive rats after peroral administration of 3 mg/kg of drug (4 animals treated); assay type: functional; details: route oral; summary of the method: as §1
[15] = system: Rattus norvegicus; assay: Time from onset of action until significant (i.e., >= 30%) inhibition of pressor response no longer observed (3 mg/kg peroral route); assay type: functional; summary of the method: as §2
[16] = system: Rattus norvegicus; assay: Time from onset of action until significant (i.e., >= 30%) inhibition of pressor response no longer observed (0.3 mg/kg peroral route)); Not active; assay type: functional, organism-based; summary of the method: as §2
[17] = system: Rattus norvegicus; assay: Peak inhibition of A II pressor response in conscious normotensive rats after peroral administration of 0.3 mg/kg of drug (2 animals treated); Not active; assay type: functional, organism-based; design: dose 0.3 mg/kg; summary of the method: as §1
[18] = system: Rattus norvegicus; assay: Peak inhibition of A II pressor response in conscious normotensive rats after intravenous administration of 1 mg/kg of drug (2 animals treated); assay type: functional; summary of the method: as §1
[19] = system: Rattus norvegicus; assay: Time from onset of action until significant (i.e., >= 30%) inhibition of pressor response no longer observed (1 mg/kg intravenous route); assay type: functional; summary of the method: as §2
[20] = system: Rattus norvegicus; assay: Time from onset of action until significant (i.e., >= 30%) inhibition of pressor response no longer observed (3 mg/kg intravenous route); assay type: functional; summary of the method: as §2
[21] = system: Rattus norvegicus; assay: Peak inhibition of A II pressor response in conscious normotensive rats after intravenous administration of 3 mg/kg of drug (4 animals treated); assay type: functional; summary of the method: as §1
[22] = system: Rattus norvegicus; assay: Time from onset of action until significant (i.e., >= 30%) inhibition of pressor response no longer observed (1 mg/Kg intravenous route).; assay type: functional; summary of the method: as §2
[23] = system: Rattus norvegicus; assay: Peak inhibition of A II pressor response in conscious normotensive rats after intravenous administration of 1 mg/Kg of drug (2 animals treated); assay type: functional; summary of the method: as §1
[24] = system: Rattus norvegicus; assay: Peak inhibition of A II pressor response in conscious normotensive rats after intravenous administration of 3 mg/kg of drug (2 animals treated); assay type: functional; summary of the method: as §1
[25] = system: Rattus norvegicus; assay: Peak inhibition of A II pressor response in conscious normotensive rats after peroral administration of 3 mg/kg of drug (3 animals treated); assay type: functional; details: route oral; summary of the method: as §1
[26] = system: Rattus norvegicus; assay: Time from onset of action until significant (i.e., >= 30%) inhibition of pressor response no longer observed (3 mg/kg intravenous route).; assay type: functional; summary of the method: as §2
[27] = system: Rattus norvegicus; assay: Time from onset of action until significant (i.e., >= 30%) inhibition of pressor response no longer observed (0.3 mg/kg peroral route); Not active; assay type: functional, organism-based; summary of the method: as §2
[28] = system: Rattus norvegicus; assay: Peak inhibition of A II pressor response in conscious normotensive rats after peroral administration of 3 mg/kg of drug (results shown for 3 out of 4 animals); assay type: functional; details: route oral; summary of the method: as §1

IC50 [3]: 0.54 µM
SMILES: CCCCc1nnc(SCC(=O)OC)n1Cc1ccc(-c2ccccc2C(=O)O)cc1
inhibition in vivo at 10 mg/kg [4]: 93%
Duration [5]: 0.9 h

IC50 [13]: 0.019 µM
SMILES: CCCCc1nc(Cl)c(CO)n1Cc1ccc(-c2ccccc2-c2nnn[nH]2)cc1 [LOSARTAN]
Duration [6]: 5.5 h
inhibition in vivo at 0.3 mg/kg [12]: 52%
Duration [10]: >3.5 h
inhibition in vivo at 0.3 mg/kg [11]: 36%
inhibition in vivo at 3 mg/kg [14]: 94%
Duration [15]: >4.5 h

IC50 [3]: 0.0066 µM
SMILES: CCCCc1nnc(SCc2ccc([N+](=O)[O-])cc2)n1Cc1ccc(-c2ccccc2-c2nn[nH]n2)cc1
Duration [20]: 1.4 h
inhibition in vivo at 3 mg/kg [21]: 65%

IC50 [3]: 0.011 µM
SMILES: CCCCc1nnc([S+]([O-])Cc2ccc(Cl)cc2)n1Cc1ccc(-c2ccccc2-c2nn[nH]n2)cc1 (stereo not drawn)
Duration [22]: 0.1 h
Inhibition [23]: 42%

IC50 [3]: 0.0015 µM
SMILES: CCCCc1nnc(SCc2ccccc2C(=O)O)n1Cc1ccc(-c2ccccc2-c2nn[nH]n2)cc1
Duration [6]: 5.5 h
Duration [27]: inactive
inhibition in vivo at 0.3 mg/kg [8]: 100%
inhibition in vivo at 3 mg/kg [28]: 54%
inhibition in vivo at 0.3 mg/kg [11]: 0%
Duration [15]: >6 h

More lines, now with the values behind:

SMILES: CCCCc1nnc(SCc2ccccc2)n1Cc1ccc(NC(=O)c2ccccc2C(=O)O)cc1
inhibition in vivo at 30 mg/kg [1]: 33%
Duration [2]: 0.4 h
IC50 [3]: 0.015 µM

SMILES: CCCCc1nc(Cl)c(C(=O)O)n1Cc1ccc(-c2ccccc2-c2nn[nH]n2)cc1 [CARBOXYLIC ACID METABOLITE]
Duration [6]: >29 h
Duration [7]: >7 h
inhibition in vivo at 0.3 mg/kg [8]: 100%
inhibition in vivo at 1 mg/kg [9]: 72%
Duration [10]: 2.8 h
inhibition in vivo at 0.3 mg/kg [11]: 63%

SMILES: CCCCc1nnc(SCc2ccccc2C(=O)O)n1Cc1ccc(NC(=O)c2ccccc2C(=O)O)cc1
Duration [6]: 0.9 h
inhibition in vivo at 0.3 mg/kg [12]: 74%
Duration [16]: inactive
inhibition [17]: inactive
IC50 [3]: 0.0033 µM
inhibition in vivo at 1 mg/kg [18]: 100%
Duration [19]: 1.4 h

SMILES: CCCCc1nnc(SCc2ccc(Cl)cc2)n1Cc1ccc(-c2ccccc2-c2nn[nH]n2)cc1
inhibition in vivo at 3 mg/kg [24]: 62%
inhibition in vivo at 3 mg/kg [25]: 50%
Duration [26]: 1 h
Duration [15]: 1.5 h
